Columns and labels:
[1] = system: K562; test: Cytotoxicity against human K562 cells after 24 hrs by MTT assay; format: functional, cell-based; conditions: K562, 24 h
Summary of the method: (§1)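 Cells obtained from National Center for Cell Sciences, Pune, and grown in RPMI-1640 with 10% heat-inactivated FBS, penicillin/streptomycin and 2 mM glutamine at 37 °C, 5% CO₂. Seeded at 5 × 10³ cells/well and treated with or without compound at 1 and 10 for 24 h. MTT (5 mg/ml in PBS) was added for 2 h at 37 °C, then DMSO, and absorbance read at 570 nm. Triplicate wells per point; IC50 is 50% growth inhibition relative to untreated cells.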

[2] = system: COLO 205; test: Cytotoxicity against human COLO205 cells after 24 hrs by MTT assay; format: functional, cell-based; conditions: COLO 205, 24 h; summary of the method: as §1
[3] = system: MDA-MB-231; test: Cytotoxicity against human MDA-MB-231 cells after 24 hrs by MTT assay; format: functional, cell-based; conditions: MDA-MB-231, 24 h; summary of the method: as §1
[4] = system: IMR-32; test: Cytotoxicity against human IMR32 cells after 24 hrs by MTT assay; format: functional, cell-based; conditions: IMR-32, 24 h; summary of the method: as §1
[5] = target: T1, NAD-dependent protein deacetylase sirtuin-1 (Homo sapiens) (UniProt Q96EB6); test: Inhibition of human N-terminally hexa-his-tagged SIRT1 expressed in Escherichia coli BL21 (DE3) at 10 uM after 15 mins by […]
T1 sequence (whole entry): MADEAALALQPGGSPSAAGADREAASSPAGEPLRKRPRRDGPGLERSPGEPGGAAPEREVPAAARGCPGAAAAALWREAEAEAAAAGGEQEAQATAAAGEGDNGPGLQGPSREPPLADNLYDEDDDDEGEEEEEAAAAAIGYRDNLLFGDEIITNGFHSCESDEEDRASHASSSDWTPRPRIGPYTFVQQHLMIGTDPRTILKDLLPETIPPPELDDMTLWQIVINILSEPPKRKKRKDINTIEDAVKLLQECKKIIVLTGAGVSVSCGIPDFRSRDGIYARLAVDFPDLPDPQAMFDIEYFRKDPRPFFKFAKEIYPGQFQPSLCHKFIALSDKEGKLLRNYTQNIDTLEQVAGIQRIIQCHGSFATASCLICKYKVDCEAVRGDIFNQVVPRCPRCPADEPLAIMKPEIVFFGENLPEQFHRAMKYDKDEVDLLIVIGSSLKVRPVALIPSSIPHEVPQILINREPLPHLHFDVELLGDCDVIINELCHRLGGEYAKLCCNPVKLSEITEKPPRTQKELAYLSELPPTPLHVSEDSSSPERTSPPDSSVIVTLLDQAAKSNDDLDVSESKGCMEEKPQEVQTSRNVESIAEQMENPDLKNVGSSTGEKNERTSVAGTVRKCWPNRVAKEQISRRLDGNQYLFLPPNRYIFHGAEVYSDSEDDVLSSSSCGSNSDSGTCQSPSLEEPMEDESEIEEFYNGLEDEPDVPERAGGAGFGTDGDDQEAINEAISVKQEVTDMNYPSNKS
Summary of the method: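 Commercial SIRT1 fluorescence kit using bacterially purified human Sirt1, fluorophore-labelled substrate peptide (25) and NAD⁺ (25), with or without compound at 10, for 15 min at 37 °C. Stop solution was then added for 45 min at room temperature. Fluorescence read at Ex 360/Em 450 nm. The no-enzyme blank and the compound autofluorescence (no-enzyme) control were subtracted.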

| inhibition [5] | Compound | IC50 [1] | IC50 [2] | IC50 [3] | IC50 [4] |
| --- | --- | --- | --- | --- | --- |
| 62% | CS(=O)(=O)N(Cc1cn(Cc2cc3ccccc3nc2-c2ccccc2O)nn1)c1ccccc1I | 13 µM | 12 µM | 8 µM | 38 µM |
| 53% | [N-]=[N+]=NCc1cc2ccccc2nc1-c1ccccc1O | 11 µM | 19 µM | 12 µM | 24 µM |
| – | COc1cccc2cc3c(=O)oc4ccccc4c3nc12 | 35 µM | 24 µM | 16 µM | 46 µM |
| – | COc1ccc2c(c1)[nH]c1c(C)nccc12 [HARMINE] | 45 µM | 46 µM | 54 µM | 68 µM |
| – | COc1ccc2nc3c(cc2c1)c(=O)oc1ccccc13 | 39 µM | 41 µM | 9 µM | 36 µM |
| – | O=c1oc2ccccc2c2nc3ccc(Cl)cc3cc12 | 32 µM | 16 µM | 14 µM | 46 µM |
| – | Cc1ccc2nc3c(cc2c1)c(=O)oc1ccccc13 | 23 µM | 29 µM | 12 µM | 33 µM |
| – | OCc1cc2ccccc2nc1-c1ccccc1O | 74 µM | 40 µM | > 100 µM | > 100 µM |
| 48% | OCc1cc2cc(F)c(F)cc2nc1-c1ccccc1O | 12 µM | > 100 µM | > 100 µM | 63 µM |
| – | Cc1ccc2nc(-c3ccccc3O)c(CO)cc2c1 | 12 µM | > 100 µM | > 100 µM | > 100 µM |
| – | O=c1oc2ccccc2c2nc3ccc(F)cc3cc12 | 37 µM | 17 µM | 11 µM | 43 µM |
| – | O=c1oc2ccccc2c2nc3ccccc3cc12 | 43 µM | 18 µM | 12 µM | 28 µM |
| – | O=c1oc2ccccc2c2nc3cc(F)ccc3cc12 | 35 µM | 21 µM | 29 µM | 41 µM |
| – | OCc1cc2cc(Cl)ccc2nc1-c1ccccc1O | 11 µM | 24 µM | > 100 µM | 65 µM |
| 48% | O=c1oc2ccccc2c2nc3c(F)c(F)ccc3cc12 | 28 µM | 29 µM | 23 µM | 36 µM |
| 61% | NS(=O)(=O)c1cc(C(=O)O)cc([N+](=O)[O-])c1NCc1cc2ccccc2nc1-c1ccccc1O | 10 µM | 19 µM | 8 µM | 18 µM |
| 59% | NCc1cc2ccccc2nc1-c1ccccc1O | 23 µM | 32 µM | 19 µM | 46 µM |
| – | O=c1oc2ccccc2c2nc3cc(F)c(F)cc3cc12 | 41 µM | 11 µM | 8 µM | 25 µM |
| – | O=c1oc2ccccc2c2nc3cc(Br)ccc3cc12 | 23 µM | 38 µM | 19 µM | 23 µM |
